High-throughput results: PubChem, several laboratories
MDM2 E3 inh = blocks human Mdm2 ubiquitin ligase activity. Q00987. cell-based MDM2 ubiquitination luciferase reporter, 2 h; 0 = plate control, 100 = twice control, blank-subtracted. signal enhancement, % at 5 µM. 210,000 tested, 0.11% active. AID 1230;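 active = signal enhancement of 30% or more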;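 note: luminescence tracks abundance of the self-degrading MDM2-luciferase fusion protein; higher signal means inhibition of MDM2 E3 ligase activity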
Target sequence (Q00987 whole entry, looked up, the tested form may be a part): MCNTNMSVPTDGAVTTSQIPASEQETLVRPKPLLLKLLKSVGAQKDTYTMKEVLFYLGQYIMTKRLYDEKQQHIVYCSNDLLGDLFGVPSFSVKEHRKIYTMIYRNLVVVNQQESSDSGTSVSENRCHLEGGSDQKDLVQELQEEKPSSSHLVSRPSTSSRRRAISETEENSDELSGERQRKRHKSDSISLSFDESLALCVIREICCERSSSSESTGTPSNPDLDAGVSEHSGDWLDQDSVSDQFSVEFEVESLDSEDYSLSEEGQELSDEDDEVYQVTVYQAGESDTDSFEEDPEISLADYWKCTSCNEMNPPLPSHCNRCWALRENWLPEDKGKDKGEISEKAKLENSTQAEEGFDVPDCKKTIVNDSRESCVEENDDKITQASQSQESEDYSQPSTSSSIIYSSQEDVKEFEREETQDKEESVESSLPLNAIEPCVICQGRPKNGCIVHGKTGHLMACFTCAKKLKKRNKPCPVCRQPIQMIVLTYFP
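Timing – 2 h compound exposure at 37 °C · Assay system – mammalian cells stably expressing self-ubiquitinating, self-degrading MDM2 E3–luciferase fusion · Amount – 2000 cells seeded into each well · Measure – % luminescence enhancement versus blank-corrected plate control mean · Measured by – SteadyLite luminescence, 15 min reagent step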
Hck Nef HTS = blocks Nef-activated human Hck kinase. P08631. Recombinant Hck-YEEI plus Nef, Z-Lyte FRET kinase assay. inhibition, % at 20 µM. 220,000 tested, 0.68% active;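 active = Hck-Nef kinase inhibition above about 50%, limit read from the data; inactive = inhibition below that limit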;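 note: 0% = DMSO with Hck plus Nef and 100% = Hck alone without Nef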
Autophagy mod = modulators of autophagy; MEF GFP-LC3 puncta imaging; test concentration mostly 10 µM; calls only at 10 µM (by protocol); 190,000 tested, 0.98% active; AID 463193;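 active = percentage of spot-positive cells more than 3 SD above its plate mean, without a fluorescence outlier flag or 80% toxicity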;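 note: spot-positive cell cutoff set from DMSO-treated cells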
Dynein transport = blocks dynein driven cargo transport along microtubules. 3617.4 mouse cells, GR-EGFP nuclear translocation imaging; test concentration mostly 20 µM; stimulated with dexamethasone, 1 µM; hits give low values. z-score, hits read low. 220,000 tested, 0.47% active. AID 1381;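 active = plate z-score of nuclear minus cytoplasmic receptor signal below a set negative limit, without overly bright fluorescence or cell loss, cut at about -3.5 in these data, passing the limit was not always enough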;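 note: z-score of nuclear minus cytoplasmic ring GR-EGFP intensity difference per well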
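Buffer or medium: tet-free, stripped-serum medium; reagent: dexamethasone at 1.0 µM final, 30 min; incubation: 48 h induction, 1 h compound, 30 min dex at 37 °C; measured by: formaldehyde fixation, Hoechst nuclear stain, 10x automated fluorescence imaging; read-out: nuclear-to-cytoplasmic GR-EGFP distribution per well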
TNF necrop inh = blocks TNF-alpha induced death of Jurkat FADD-/- cells; Jurkat FADD-/- TNF necroptosis rescue, ATP luminescence, 24 h; 0 = TNF only, 100 = no-TNF cells; activation (protection from cell death), % at 10 µM; 220,000 tested, 0.068% active; AID 463075;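 active = activation, meaning protection from cell death, of at least 50% relative to plate controls; inactive = activation below 50%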;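 note: necroptosis triggered by 40 ng/mL TNF-alpha added together with compound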
L929 necroptosis = L929 zVAD cell death inhibition; L929 zVAD necroptosis rescue, ATP luminescence, 24 h; with zVAD 60 µM; viability rescue, % at 10 µM; 220,000 tested, 0.38% active;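 active = activation, scaled between plate controls, above about 75%, limit read from the data; inactive = activation under that limit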;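 note: 0% = zVAD with DMSO and 100% = DMSO alone without zVAD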
* = called active by the depositor; i = inactive; . = no result shown; + = active, no number. Hits are enriched below; roughly 2.4% of the tested compounds scored in any of these assays.

SMILES	MDM2 E3 inh	Hck Nef HTS	Autophagy mod	Dynein transport	TNF necrop inh	L929 necroptosis
COc1cc(/C=C/C(=O)O)cc(S(=O)(=O)Nc2cccc(SC)c2)c1OC	-43	2	i	0.91	2	0
C=C(C)CN1CCN(S(=O)(=O)c2ccc(C)c(N(C)S(=O)(=O)c3ccc(C)cc3)c2C)CC1	-14	0	i	1.6	4	0
O=c1nc(N/N=C/c2c[nH]c3ccccc23)cn[nH]1	-34	39	.	0.6	-5	0
Cc1ccccc1-n1c(C)cc(/C=N/Nc2ccc([N+](=O)[O-])cn2)c1C	-5	-8	+	0.21	0	0
Cc1ccc(Cl)cc1N1CCN(CC(=O)Nc2ccc(CN3CCCCC3)cc2)CC1	-7	7	+	-5.5	0	11
Cc1ccc(-c2ccc(/C=N/O)o2)cc1[N+](=O)[O-]	-12	16	i	0.15	-2	1
Cn1c(O)c(N=NC(=O)c2ccccc2O)c2ccccc21	-21	17	i	-0.078	-1	22
Cc1cc2oc(C(=O)Nc3ccc(S(=O)(=O)Nc4nccs4)cc3)cc(=O)c2cc1Cl	-7	9	i	0.82	1	2
CCC(C)c1ccc(O)c(NC(=O)c2cncc(Br)c2)c1 (configuration not stated)	-14	3	i	0.82	78*	2
CC1CCN(S(=O)(=O)c2ccc(S(=O)(=O)N3CCCN(Cc4ccccc4)C3)cc2)CC1	.	-6	i	0.13	-1	-1
CC(c1ccccc1)C1C(C#N)=C(N)OC2=C1C(=O)CC(C)(C)C2 (configuration not stated)	1	3	i	-0.51	-6	0
O=C(NCc1c(Cl)cccc1Cl)c1ccc2nnsc2c1	-5	10	.	0.11	58*	0
Cc1cc(C)c2nc(N3CCC(C(=O)NCCCN4CC(C)CC(C)C4)CC3)sc2c1 (configuration not stated)	-35	22	+	5.3	-13	18
CCCCNC(=O)/C(C#N)=C/c1ccc(F)cc1F	-3	17	i	-0.29	-4	1
CCc1ccc(Cc2cnc(NC(=O)C3=NCCN3)s2)cc1	1	-25	i	0.13	-5	0
N#C/C(=C\C=C\c1ccccc1)c1nc(-c2ccc3c(c2)OCO3)cs1	-1	-2	+	-1.8	2	0
CCN(CC)C(=O)CN1CCN(c2ncccn2)CC1	53*	-2	i	-0.3	-1	0
O=C(O)c1cccc2c1C(=O)c1ccccc1C2=O	-8	5	+	-1.5	0	2
CCC1CCCCN1S(=O)(=O)c1ccc2c(c1)CCN2C(=O)C1CCC1 (configuration not stated)	4	0	i	-1.6	1	6
CC1=Nc2ccccc2/C1=C/c1sc(=N)n(-c2nccs2)c1O	-16	1	+	3.6	-10	1
CCC1(CC)C(=O)NC(=O)NC1=NCCc1c[nH]c2ccccc12	.	0	i	-0.74	-3	0
CCN1/C(=C/c2ccc3cc(C)ccc3[n+]2CC)Sc2cc(C)c(C)cc21	-44	31	+	-0.41	-9	17
O=C(Nc1nccs1)c1cc2c(s1)CCCCC2	-80	30	i	-0.25	52*	7
CCN(CC)CCNC(=S)Nc1ccc(F)cc1	1	14	+	-0.15	0	-1
COc1ccc(C(=O)/C=C/Nc2ccc([N+](=O)[O-])cc2C)c(OC)c1	-13	0	+	-1.1	-3	0
CC(=O)Nc1ccc(OCC(=O)N(CC(C)C)C2CCS(=O)(=O)C2)cc1 (configuration not stated)	7	27	i	0.22	0	1
